Experimental data collected from several papers.
Protocols differ between the studies behind these lines.
Matrix: plasma

SMILES	system	setting	Cmax
COc1ccc(C(O)COc2ccc(-c3csc(-c4ccc(OCC(O)c5ccc(OC)c(OC)c5)cc4)n3)cc2)cc1OC (centres unmarked)	C57BL/6 mouse	oral, 30 mg/kg	5980 ng/mL
CC[C@H](C)[C@@H]1NC(=O)[C@@](C)(NC(=O)[C@H](CCCNC(=N)N)NC(=O)[C@H](CC(C)C)NC(=O)[C@@H](NC(=O)[C@H](CCC(N)=O)NC(=O)[C@H](CC(C)C)NC(C)=O)[C@@H](C)O)CCCC=CCCC[C@@](C)(C(=O)N[C@@H](CC(C)C)C(=O)N[C@@H](Cc2ccc3ccccc3c2)C(N)=O)NC(=O)[C@H](CCCNC(=N)N)NC(=O)[C@H](CCC(N)=O)NC1=O	male BALB/c mouse	intravenous, 15 mg/kg	102 µM
CC(C)(C)c1ccc(O)c(CN(Cc2cc(C(C)(C)C)ccc2O)C2CCC(NC(N)=O)CC2)c1 (centres unmarked)	male C57BL/6 mouse	oral, 10 mg/kg, single dose	1020 ng/mL
Cc1nc(-c2cnc(NC(C)C)n(C)c2=O)ccc1Oc1ccnc(-c2cnn(C)c2)c1	female mouse	oral, 7.5 mg/kg, single dose	4450 ng/mL
C=CC(=O)N1CC2CC(n3nc(-c4ccc(C(=O)Nc5ccccn5)cc4)c4c(N)ncnc43)CC2C1 (centres unmarked)	SCID mouse	oral, 0.2 mg/kg	10.5 ng/mL
COc1ccc([C@@]23Oc4cc(OC)cc(OC)c4[C@]2(O)[C@H](O)[C@H](C(=O)N(C)C)[C@H]3c2ccccc2)cc1	mouse	intravenous, 5 mg/kg	~11 µM
CS(=O)(=O)CCNCc1ccc(-c2ccc3ncnc(Nc4ccc(OCc5cccc(F)c5)c(Cl)c4)c3c2)o1	nude mouse	oral, 50 mg/kg, single dose	6470 ng/mL
CN1CCC[C@H](CN2c3ccccc3Sc3ccccc32)C1.O=C(O)CCC(=O)O	mouse	oral, 64 mg/kg, single dose	1540 ng/mL
